Source: ChEMBL document CHEMBL4152323, “N-(1,3,4-oxadiazol-2-yl)benzamide analogs, bacteriostatic agents against methicillin- and vancomycin-resistant bacteria” (Eur J Med Chem, 2018)
Values after ≈ are worked out from the molar mass of the structure shown. Active and inactive are the calls of the source. No cut-off for these calls is given here.

Assays:
[1] = system: Staphylococcus aureus; assay: Antibacterial activity against Staphylococcus aureus assessed as growth inhibition at 16 ug/ml after 24 hrs; assay type: functional, organism-based
Procedure, shortened: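 S. aureus grown in Mueller Hinton Broth to early exponential phase, then exposed to compound (16 μg/mL; DMSO stocks 10 mg/mL) or DMSO in duplicate, 37 °C for 24 h. OD600 read; percent normalized OD600 = (X − media blank)/(DMSO control − media blank) × 100.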

[2] = system: Staphylococcus aureus; assay: Bacteriostatic activity against Staphylococcus aureus ATCC 25923 after 20 hrs by broth microdilution method; assay type: functional; details: ATCC 25923, 20 h
Procedure, shortened: (§1)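 Broth microdilution MIC over 128 to 1 μg/mL, run alongside methicillin, linezolid and vancomycin. MIC taken as the lowest concentration with no visible growth.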

[3] = system: Listeria monocytogenes; assay: Bacteriostatic activity against Listeria monocytogenes ATCC 19115 after 20 hrs by broth microdilution method; assay type: functional; details: ATCC 19115, 20 h
Procedure, shortened: (§2)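 MIC by broth microdilution across 128 to 1 μg/mL in 96-well plates, 37 °C for at least 20 h. MIC is the lowest concentration with no visible growth.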

[4] = system: Enterococcus faecalis; assay: Bacteriostatic activity against Enterococcus faecalis ATCC 29212 after 20 hrs by broth microdilution method; assay type: functional; details: ATCC 29212, 20 h; procedure, shortened: as §1
[5] = system: Staphylococcus aureus; assay: Bacteriostatic activity against methicillin-resistant Staphylococcus aureus ATCC 33592 after 20 hrs by broth microdilution method; assay type: functional; details: ATCC 33592, 20 h; procedure, shortened: as §1
[6] = system: Enterococcus faecalis; assay: Bacteriostatic activity against vancomycin-resistant Enterococcus faecalis ATCC 51575 after 20 hrs by broth microdilution method; assay type: functional; details: ATCC 51575, 20 h; procedure, shortened: as §1
[7] = system: Escherichia coli; assay: Bacteriostatic activity against AcrAB-tolC deficient Escherichia coli JW5503-1 after 20 hrs by broth microdilution method; assay type: functional; details: JW5503-1, 20 h; procedure, shortened: as §2
[8] = system: Escherichia coli; assay: Bacteriostatic activity against Escherichia coli BW25113 after 20 hrs by broth microdilution method; assay type: functional; details: BW25113, 20 h; procedure, shortened: as §2
[9] = system: Acinetobacter baumannii; assay: Bacteriostatic activity against Acinetobacter baumannii ATCC 19606 after 20 hrs by broth microdilution method; assay type: functional; details: ATCC 19606 = CIP 70.34 = JCM 6841; procedure, shortened: as §2
[10] = system: Pseudomonas aeruginosa; assay: Bacteriostatic activity against Pseudomonas aeruginosa ATCC 15442 after 20 hrs by broth microdilution method; assay type: functional; procedure, shortened: as §2
[11] = system: Klebsiella pneumoniae; assay: Bacteriostatic activity against Klebsiella pneumoniae BAA 1706 after 20 hrs by broth microdilution method; assay type: functional; procedure, shortened: as §2

MIC [9] | MIC [10] | MIC [11] | Molecule | growth inhibition (GI) [1] | MIC [2] | MIC [3] | MIC [4] | MIC [5] | MIC [6] | MIC [7] | MIC [8]
 |  |  | C[C@@H]1C[C@H](C)CN(S(=O)(=O)c2ccc(C(=O)Nc3nnc(-c4ccc(F)cc4)o3)cc2)C1 (mixture of isomers) | Active | 4 µg/mL | 4 µg/mL | 4 µg/mL | 4 µg/mL | 4 µg/mL |  | 
 |  |  | CN(C)S(=O)(=O)c1ccc(C(=O)Nc2nnc(-c3ccc(Cl)cc3)o2)cc1 | Active | 64 µg/mL (≈ 157 µM) | 64 µg/mL (≈ 157 µM) | 64 µg/mL (≈ 157 µM) | 32 µg/mL (≈ 78.7 µM) | 64 µg/mL (≈ 157 µM) |  | 
 |  |  | C#CCNS(=O)(=O)c1ccc(C(=O)Nc2nnc(-c3ccc(Cl)cc3)o2)cc1 | Active | 64 µg/mL (≈ 154 µM) | 64 µg/mL (≈ 154 µM) | 64 µg/mL (≈ 154 µM) | 32 µg/mL (≈ 76.8 µM) | 64 µg/mL (≈ 154 µM) |  | 
 |  |  | CCN(CC)S(=O)(=O)c1ccc(C(=O)Nc2nnc(-c3ccc(Cl)cc3)o2)cc1 | Active | 16 µg/mL (≈ 36.8 µM) | 16 µg/mL (≈ 36.8 µM) | 32 µg/mL (≈ 73.6 µM) | 16 µg/mL (≈ 36.8 µM) | 16 µg/mL (≈ 36.8 µM) |  | 
 |  |  | CC1CCCCN1S(=O)(=O)c1ccc(C(=O)Nc2nnc(-c3cccs3)o2)cc1 (stereo not given) | Active | 8 µg/mL (≈ 18.5 µM) | 16 µg/mL (≈ 37 µM) | 16 µg/mL (≈ 37 µM) | 8 µg/mL (≈ 18.5 µM) | 16 µg/mL (≈ 37 µM) |  | 
 |  |  | CN(C)S(=O)(=O)c1ccc(C(=O)Nc2nnc(-c3ccc(F)cc3)o2)cc1 | Active | 16 µg/mL (≈ 41 µM) | 32 µg/mL (≈ 82 µM) | 32 µg/mL (≈ 82 µM) | 16 µg/mL (≈ 41 µM) | 32 µg/mL (≈ 82 µM) |  | 
 |  |  | C[C@@H]1C[C@H](C)CN(S(=O)(=O)c2ccc(C(=O)Nc3nnc(-c4cccc(C#N)c4)o3)cc2)C1 (mixture of isomers) | Active | 16 µg/mL | 8 µg/mL | 32 µg/mL | 8 µg/mL | 16 µg/mL |  | 
 |  |  | C[C@@H]1C[C@H](C)CN(S(=O)(=O)c2ccc(C(=O)Nc3nnc(-c4cccs4)[nH]3)cc2)C1 | inactive |  |  |  |  |  |  | 
 |  |  | COc1cccc(-c2nnc(NC(=O)c3ccc(S(=O)(=O)N(C)CC4CCCO4)cc3)o2)c1 (stereo not given) | Active | 32 µg/mL (≈ 67.7 µM) | 32 µg/mL (≈ 67.7 µM) | 32 µg/mL (≈ 67.7 µM) | 32 µg/mL (≈ 67.7 µM) | 32 µg/mL (≈ 67.7 µM) |  | 
 |  |  | O=C(Nc1nnc(-c2ccc(Cl)cc2)o1)c1ccc(S(=O)(=O)NC2CC2)cc1 | Active | 16 µg/mL (≈ 38.2 µM) | 16 µg/mL (≈ 38.2 µM) | 32 µg/mL (≈ 76.4 µM) | 16 µg/mL (≈ 38.2 µM) | 16 µg/mL (≈ 38.2 µM) |  | 
 |  |  | C[C@@H]1C[C@H](C)CN(S(=O)(=O)c2ccc(C(=O)Nc3nnc(-c4ccc(Cl)cc4)o3)cc2)C1 (mixture of isomers) | Active | 2 µg/mL | 2 µg/mL | 4 µg/mL | 1 µg/mL | 2 µg/mL |  | 
 |  |  | C[C@@H]1CN(S(=O)(=O)c2ccc(C(=O)Nc3nnc(-c4cccs4)o3)cc2)C[C@H](C)O1 | inactive |  |  |  |  |  |  | 
 |  |  | COc1cccc(OC)c1C(=O)N[C@@H]1C(=O)N2[C@@H]1SC(C)(C)[C@@H]2C(=O)O [METHICILLIN] |  | 2 µg/mL (≈ 5.26 µM) |  |  | > 128 µg/mL |  |  | 
 |  |  | C[C@@H]1C[C@H](C)CN(S(=O)(=O)c2ccc(C(=O)Nc3nnc(-c4ccc(Br)cc4)o3)cc2)C1 (mixture of isomers) | Active | 2 µg/mL | 4 µg/mL | 4 µg/mL | 4 µg/mL | 4 µg/mL |  | 
 |  |  | COc1ccc(-c2nnc(NC(=O)c3ccc(S(=O)(=O)N4C[C@H](C)C[C@H](C)C4)cc3)o2)cc1 (mixture of isomers) | Active | 4 µg/mL | 4 µg/mL | 4 µg/mL | 4 µg/mL | 4 µg/mL |  | 
 |  |  | O=C(Nc1nnc(-c2cccs2)o1)c1ccc(S(=O)(=O)N2CCCCC2)cc1 | Active | 32 µg/mL (≈ 76.5 µM) | 32 µg/mL (≈ 76.5 µM) | 16 µg/mL (≈ 38.2 µM) | 32 µg/mL (≈ 76.5 µM) | 64 µg/mL (≈ 153 µM) |  | 
 |  |  | CC[C@H]1OC(=O)[C@H](C)[C@@H](O[C@H]2C[C@@](C)(OC)[C@@H](O)[C@H](C)O2)[C@H](C)[C@@H](O[C@@H]2O[C@H](C)C[C@H](N(C)C)[C@H]2O)[C@](C)(O)C[C@@H](C)C(=O)[C@H](C)[C@@H](O)[C@]1(C)O [ERYTHROMYCIN] |  |  |  |  |  |  | ≤ 1 µg/mL | 32 µg/mL (≈ 43.6 µM)
 |  |  | CN(CC1CCCO1)S(=O)(=O)c1ccc(C(=O)Nc2nnc(-c3ccccc3)o2)cc1 (stereo not given) | Active |  |  |  |  |  |  | 
< 1 µg/mL | < 1 µg/mL | < 1 µg/mL | COLISTIN |  |  |  |  |  |  |  | 
 |  |  | C[C@@H]1C[C@H](C)CN(S(=O)(=O)c2ccc(C(=O)Nc3nnc(-c4ccc([N+](=O)[O-])cc4)o3)cc2)C1 (mixture of isomers) | Active | 32 µg/mL | 32 µg/mL | 64 µg/mL | 16 µg/mL | 32 µg/mL |  | 
 |  |  | O=C(Nc1nnc(-c2cccs2)o1)c1ccccc1 | inactive |  |  |  |  |  |  | 
 |  |  | O=C(Nc1nnc(-c2ccc(Cl)cc2)o1)c1ccc(S(=O)(=O)N2CCCC2)cc1 | Active | 16 µg/mL (≈ 37 µM) | 16 µg/mL (≈ 37 µM) | 16 µg/mL (≈ 37 µM) | 8 µg/mL (≈ 18.5 µM) | 16 µg/mL (≈ 37 µM) |  | 
 |  |  | C[C@@H]1C[C@H](C)CN(S(=O)(=O)c2ccc(C(=O)Nc3nnc(C4CCCO4)o3)cc2)C1 (stereo not given in full) | inactive |  |  |  |  |  |  | 
 |  |  | CCOC(=O)c1nnc(NC(=O)c2ccc(S(=O)(=O)N3C[C@H](C)C[C@H](C)C3)cc2)o1 | inactive |  |  |  |  |  |  | 
 |  |  | O=C(Nc1nnc(-c2ccco2)o1)c1ccc(S(=O)(=O)N2CCOCC2)cc1 | inactive |  |  |  |  |  |  | 
 |  |  | C[C@@H]1C[C@H](C)CN(S(=O)(=O)c2ccc(-c3nnc(-c4cccs4)o3)cc2)C1 | inactive |  |  |  |  |  |  | 
